Source: ChEMBL document CHEMBL1152358, “Aminoparthenolides as novel anti-leukemic agents: Discovery of the NF-kappaB inhibitor, DMAPT (LC-1)” (Bioorg Med Chem Lett, 2009)

Tests used:
[1] = Antileukemic activity against acute myeloid leukemia cell assessed as cell death; format: functional; settings: read-out: LD50 (the source's name)
Outline: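 Primary AML cells from consenting volunteer donors (one million cells) were cultured in serum-free medium. They were exposed for 24 h, with or without analog, in a dose-response series over 2.5–20 range. Cells were PBS-washed, stained with Annexin-V/7-AAD in HEPES pH 7.4 binding buffer for 15 min in the dark at ambient temperature, then run on a flow cytometer. Viability (Annexin V−/7-AAD−) was normalized to untreated controls, and LD₅₀ was calculated from this series.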

[2] = Antileukemic activity against acute myeloid leukemia cell assessed as cell death at 10 uM; format: functional
Outline: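 Probe screen: one million donor-derived primary AML cells in serum-free medium were incubated 24 h with or without analog at a single probe concentration. Cells were PBS-washed, then stained with Annexin-V and 7-AAD in HEPES/NaCl/CaCl₂ buffer pH 7.4 for 15 min, dark, ambient temperature. Flow cytometry followed immediately. Annexin V−/7-AAD− cells were scored viable, normalized to untreated specimens.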

[3] = Aqueous solubility of the compound; format: physicochemical; settings: buffer

`C=C1C(=O)O[C@@H]2C3O[C@]3(C)CC/C=C(\C)CC[C@@H]12` (some centres not stated) gave a CC50 [1] of 1400 nM, an Activity [2] of 84% and a solubility [3] of 0.169 uM/ml.
For `CCCN(C)C[C@@H]1C(=O)O[C@H]2[C@H]1CC/C(C)=C\CC[C@@]1(C)O[C@@H]21.O=C(O)/C=C/C(=O)O`, the CC50 [1] was 3200 nM and the Activity [2] was 95%.
Compound `C/C1=C/CC[C@@]2(C)O[C@H]2[C@H]2OC(=O)[C@@H](CN3CCOCC3)[C@@H]2CC1.O=C(O)/C=C/C(=O)O` has a CC50 [1] of 14000 nM and an Activity [2] of 20%.
`C/C1=C/CC[C@@]2(C)O[C@H]2[C@H]2OC(=O)[C@@H](CNN(C)C)[C@@H]2CC1.O=C(O)/C=C/C(=O)O` showed an Activity [2] of 0%.
Work on `C/C1=C/CC[C@@]2(C)O[C@H]2[C@H]2OC(=O)[C@@H](CNCCCN)[C@@H]2CC1.O=C(O)/C=C/C(=O)O` yielded an Activity [2] of 0%.
Work on `C/C1=C/CC[C@@]2(C)O[C@H]2[C@H]2OC(=O)[C@@H](CNNC(C)(C)C)[C@@H]2CC1.O=C(O)/C=C/C(=O)O` yielded an Activity [2] of 0%.
Compound `C/C1=C/CC[C@@]2(C)O[C@H]2[C@H]2OC(=O)[C@@H](CNC3CC3)[C@@H]2CC1.O=C(O)/C=C/C(=O)O` has an Activity [2] of 6%.
With `CCN(C)C[C@@H]1C(=O)O[C@H]2[C@H]1CC/C(C)=C\CC[C@@]1(C)O[C@@H]21.O=C(O)/C=C/C(=O)O` the CC50 [1] was 2500 nM and the Activity [2] was 80%.
Compound `C/C1=C/CC[C@@]2(C)O[C@H]2[C@H]2OC(=O)[C@@H](CN(C)C(C)C)[C@@H]2CC1.O=C(O)/C=C/C(=O)O` has an Activity [2] of 78%.
In the case of `C/C1=C/CC[C@@]2(C)O[C@H]2[C@H]2OC(=O)[C@@H](CNCCN)[C@@H]2CC1.O=C(O)/C=C/C(=O)O`, the Activity [2] is reported as 0%.
In the case of `CCCCCN(C)C[C@@H]1C(=O)O[C@H]2[C@H]1CC/C(C)=C\CC[C@@]1(C)O[C@@H]21.O=C(O)/C=C/C(=O)O`, the CC50 [1] is reported as 4600 nM and the Activity [2] is reported as 46%.
`C/C1=C/CC[C@@]2(C)O[C@H]2[C@H]2OC(=O)[C@@H](CN(C)CCO)[C@@H]2CC1.O=C(O)/C=C/C(=O)O` gave a CC50 [1] of 1800 nM and an Activity [2] of 86%.
Work on `C/C1=C/CC[C@@]2(C)O[C@H]2[C@H]2OC(=O)[C@@H](CN(C)[C@@H]3[C@@H](O)[C@H](O)[C@@H](CO)O[C@H]3O)[C@@H]2CC1.O=C(O)/C=C/C(=O)O` yielded an Activity [2] of 0%.
`C/C1=C/CC[C@@]2(C)O[C@H]2[C@H]2OC(=O)[C@@H](C)[C@@H]2CC1` showed an Activity [2] of 0%.
`C/C1=C/CC[C@@]2(C)O[C@H]2[C@H]2OC(=O)[C@@H](CN(C3CCCCC3)C3CCCCC3)[C@@H]2CC1.O=C(O)/C=C/C(=O)O` showed an Activity [2] of 12%.
Compound `C[C@@H]1C(=O)O[C@H]2[C@H]1CCC1(C)OC1CC[C@@]1(C)O[C@@H]21` (some centres not stated) has an Activity [2] of 0%.
In the case of `C/C1=C/CC[C@@]2(C)O[C@H]2[C@H]2OC(=O)[C@@H](CN3CCCCC3)[C@@H]2CC1.O=C(O)/C=C/C(=O)O`, the CC50 [1] is reported as 2400 nM and the Activity [2] is reported as 76%.
For `C/C1=C/CC[C@@]2(C)O[C@H]2[C@H]2OC(=O)[C@@H](CN3CCCCCCC3)[C@@H]2CC1.O=C(O)/C=C/C(=O)O`, the Activity [2] was 13%.
In the case of `C/C1=C/CC[C@@]2(C)O[C@H]2[C@H]2OC(=O)[C@@H](CN[C@@H]3[C@@H](O)[C@H](O)[C@@H](CO)O[C@H]3O)[C@@H]2CC1.O=C(O)/C=C/C(=O)O`, the Activity [2] is reported as 0%.
Work on `C/C1=C/CC[C@@]2(C)O[C@H]2[C@H]2OC(=O)[C@@H](CN3CCCCCC3)[C@@H]2CC1.O=C(O)/C=C/C(=O)O` yielded an Activity [2] of 15%.
With `C/C1=C/CC[C@@]2(C)O[C@H]2[C@H]2OC(=O)[C@@H](CN3CC3)[C@@H]2CC1.O=C(O)/C=C/C(=O)O` the Activity [2] was 22%.
Compound `C=C1C(=O)O[C@H]2[C@H]1CC/C(C=O)=C\CC[C@@]1(C)O[C@@H]21` has an Activity [2] of 0%.
Work on `C/C1=C/CC[C@@]2(C)O[C@H]2[C@H]2OC(=O)[C@@H](CN3CCC(C)CC3)[C@@H]2CC1.O=C(O)/C=C/C(=O)O` yielded a CC50 [1] of 1600 nM and an Activity [2] of 83%.
`C/C1=C/CC[C@@]2(C)O[C@H]2[C@H]2OC(=O)[C@@H](CN(C(C)C)C(C)C)[C@@H]2CC1.O=C(O)/C=C/C(=O)O` showed an Activity [2] of 20%.
`CNC[C@@H]1C(=O)O[C@H]2[C@H]1CC/C(C)=C\CC[C@@]1(C)O[C@@H]21.O=C(O)/C=C/C(=O)O` showed a CC50 [1] of 18000 nM and an Activity [2] of 4%.
For `C/C1=C/CC[C@@]2(C)O[C@H]2[C@H]2OC(=O)[C@@H](CN(C)C)[C@@H]2CC1.O=C(O)/C=C/C(=O)O`, the CC50 [1] was 1700 nM and the Activity [2] was 93%.
`CCNC[C@@H]1C(=O)O[C@H]2[C@H]1CC/C(C)=C\CC[C@@]1(C)O[C@@H]21.O=C(O)/C=C/C(=O)O` showed a CC50 [1] of 31000 nM and an Activity [2] of 2%.
`C/C1=C/CC[C@@]2(C)O[C@H]2[C@H]2OC(=O)[C@@H](CN(C)C3CCCCC3)[C@@H]2CC1.O=C(O)/C=C/C(=O)O` gave a CC50 [1] of 15000 nM and an Activity [2] of 0%.
With `CCN(CC)C[C@@H]1C(=O)O[C@H]2[C@H]1CC/C(C)=C\CC[C@@]1(C)O[C@@H]21.O=C(O)/C=C/C(=O)O` the Activity [2] was 60%.
Work on `C=CCN(CC=C)C[C@@H]1C(=O)O[C@H]2[C@H]1CC/C(C)=C\CC[C@@]1(C)O[C@@H]21.O=C(O)/C=C/C(=O)O` yielded an Activity [2] of 0%.
With `C#CNC[C@@H]1C(=O)O[C@H]2[C@H]1CC/C(C)=C\CC[C@@]1(C)O[C@@H]21.O=C(O)/C=C/C(=O)O` the Activity [2] was 7%.
In the case of `CCCN(CCC)C[C@@H]1C(=O)O[C@H]2[C@H]1CC/C(C)=C\CC[C@@]1(C)O[C@@H]21.O=C(O)/C=C/C(=O)O`, the Activity [2] is reported as 0%.
`C=C1C(=O)O[C@H]2[C@H]1CC/C(CO)=C\CC[C@@]1(C)O[C@@H]21` gave an Activity [2] of 0%.
In the case of `C/C1=C/CC[C@@]2(C)O[C@H]2[C@H]2OC(=O)[C@@H](CN3CCCC3)[C@@H]2CC1.O=C(O)/C=C/C(=O)O`, the CC50 [1] is reported as 2700 nM and the Activity [2] is reported as 82%.
For `C/C1=C/CC[C@@]2(C)O[C@H]2[C@H]2OC(=O)[C@@H](CNCCO)[C@@H]2CC1.O=C(O)/C=C/C(=O)O`, the Activity [2] was 0%.
Compound `CCCCN(C)C[C@@H]1C(=O)O[C@H]2[C@H]1CC/C(C)=C\CC[C@@]1(C)O[C@@H]21.O=C(O)/C=C/C(=O)O` has a CC50 [1] of 2800 nM and an Activity [2] of 68%.
Compound `C/C1=C/CC[C@@]2(C)O[C@H]2[C@H]2OC(=O)[C@@H](CNCCCO)[C@@H]2CC1.O=C(O)/C=C/C(=O)O` has an Activity [2] of 0%.
